The record followed here is ChEMBL document CHEMBL4270613, “Design, synthesis, biological evaluation and structure-activity relationship of sophoridine derivatives bearing pyrrole or indole scaffold as potential antitumor agents” (Eur J Med Chem, 2018).

The subject of series [1] is HepG2. The series can be described thus: Antitumor activity against human HepG2 cells xenografted in nude mouse assessed as tumor growth inhibition at 40 mg/kg for 25 days. The class given is functional, organism-based. In short, it runs like this:
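HepG2 xenografts were grown in nude mice and dosed at 40 mg/kg alongside a vehicle group. Tumour volume and body weight were recorded every 2 days. At the end, tumours were excised and weighed. Groups were compared with the vehicle group.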
(In general: Xenograft models place foreign cells or tissue in a host animal.)

A further series relates to HeLa. The series can be described thus: Antiproliferative activity against human HeLa cells after 72 hrs by MTT assay. In kind it is functional, cell-based.
The test system of another series is CNE. Briefly: Antiproliferative activity against human CNE1 cells after 72 hrs by MTT assay. In kind it is functional, cell-based. A general note: Tetrazolium assays rely on reduction of a dye to a coloured formazan, in cell work by metabolically active cells.
The subject of another series is CNE-2. The series can be described thus: Antiproliferative activity against human CNE2 cells after 72 hrs by MTT assay. The class given is functional, cell-based. Conditions: CNE-2, 72 h.
Series [2] deals with HepG2. The series can be described thus: Antiproliferative activity against human HepG2 cells after 48 hrs by MTT assay. In kind it is functional, cell-based. Conditions: HepG2, 48 h. In short, it runs like this: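 HepG2 exposed to compounds for 48 h; MTT readout; camptothecin positive control; IC50 calculated; mean ± SD of three independent experiments, each in triplicate.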

Another series deals with MCF7. The series can be described thus: Antiproliferative activity against human MCF7 cells after 72 hrs by MTT assay. In kind it is functional, cell-based. Conditions: MCF7, 72 h.
In series [3] the test system is HepG2. The series can be described thus: Antiproliferative activity against human HepG2 cells after 72 hrs by MTT assay. In kind it is functional, cell-based. Conditions: HepG2, 72 h.
The test system of another series is SMMC-7721. Briefly: Antiproliferative activity against human SMMC7721 cells after 72 hrs by MTT assay. In kind it is functional, cell-based. Particulars: SMMC-7721, 72 h.
Series [4] concerns HepG2. The series can be described thus: Induction of apoptosis in human HepG2 cells assessed as necrotic cells at 3 uM after 24 hrs by Annexin V-FITC/propidium iodide staining based flow cytometry (reference value: 1.18%). The class given is functional. In short, it runs like this:
(§1)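 HepG2 treated at 0, 0.75, 1.5 and 3 µM for 24 h, then Annexin V-FITC/PI dual staining and quantification by flow cytometry.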
(In general: Flow cytometry measures light scatter and fluorescence of single cells or particles in a stream.)

Series [5] relates to HepG2. Briefly: Upregulation of Bax protein expression in human HepG2 cells after 24 hrs by Western blot analysis. The class given is functional, cell-based. In short, it runs like this: (§2)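 HepG2 treated at 0, 0.75, 1.5 and 3 µM for 24 h, then western blot for Bax, Bcl-2 and cleaved caspase-3.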
Series [6] deals with HepG2. Briefly: Induction of apoptosis in human HepG2 cells assessed as live cells at 1.5 uM after 24 hrs by Annexin V-FITC/propidium iodide staining based flow cytometry (reference value: 96.2%). The class given is functional. An outline of the steps: as §1
For series [7], the system named is HepG2. Briefly: Induction of apoptosis in human HepG2 cells assessed as live cells at 0.75 uM after 24 hrs by Annexin V-FITC/propidium iodide staining based flow cytometry (reference value: 96.2%). The class given is functional. In short, it runs like this: as §1
In series [8] the test system is HepG2. Briefly: Induction of apoptosis in human HepG2 cells assessed as early apoptotic cells at 1.5 uM after 24 hrs by Annexin V-FITC/propidium iodide staining based flow cytometry (reference value: 1%). The class given is functional. An outline of the steps: as §1
Another series concerns Mus musculus. Briefly: Toxicity in nude mouse xenografted with human HepG2 cells assessed as change in body weight at 40 mg/kg for 25 days. In kind it is organism-based. Particulars: in vivo, 600 h. An outline of the steps: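 Nude mice bearing HepG2 xenografts dosed at 40 mg/kg against vehicle; body weight and tumor volume measured every 2 days; tumors weighed at end.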

For series [9], the system named is HepG2. The series can be described thus: Downregulation of Bcl2 protein expression in human HepG2 cells after 24 hrs by Western blot analysis. In kind it is functional, cell-based. An outline of the steps: as §2
For series [10], the target named is T1, DNA topoisomerase 1 (Homo sapiens) (UniProt P11387).
T1 sequence (whole entry): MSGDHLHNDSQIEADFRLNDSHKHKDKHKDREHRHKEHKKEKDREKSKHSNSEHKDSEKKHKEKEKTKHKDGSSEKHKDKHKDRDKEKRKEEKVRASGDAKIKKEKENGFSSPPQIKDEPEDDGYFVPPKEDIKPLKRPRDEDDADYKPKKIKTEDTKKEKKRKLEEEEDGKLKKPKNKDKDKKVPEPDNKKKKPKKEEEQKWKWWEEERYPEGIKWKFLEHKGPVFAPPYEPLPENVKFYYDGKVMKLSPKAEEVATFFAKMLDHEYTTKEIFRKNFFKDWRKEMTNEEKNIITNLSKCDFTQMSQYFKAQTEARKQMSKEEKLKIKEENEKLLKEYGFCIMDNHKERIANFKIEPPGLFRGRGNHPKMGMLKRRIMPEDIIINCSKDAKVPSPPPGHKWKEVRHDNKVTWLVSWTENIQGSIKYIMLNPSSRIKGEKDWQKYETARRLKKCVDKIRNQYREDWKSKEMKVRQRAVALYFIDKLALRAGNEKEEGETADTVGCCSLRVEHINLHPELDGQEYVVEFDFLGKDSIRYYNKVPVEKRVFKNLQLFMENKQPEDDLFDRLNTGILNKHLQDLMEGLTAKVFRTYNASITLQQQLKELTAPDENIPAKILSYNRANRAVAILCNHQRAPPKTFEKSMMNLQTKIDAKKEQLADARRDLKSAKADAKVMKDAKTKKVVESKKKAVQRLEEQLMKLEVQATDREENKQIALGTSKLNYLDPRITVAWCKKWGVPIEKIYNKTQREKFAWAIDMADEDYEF
Briefly: Inhibition of recombinant human topoisomerase-1 using supercoiled pBR322 DNA as substrate after 45 mins by ethidium bromide staining based gel electrophoresis method. In short, it runs like this: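 Plasmid relaxation assay: pBR322 DNA with Topo I plus DMSO vehicle, test compound at 1000, 500, 250 or 100 µM, or CPT at 100 µM as control; DNA alone as reference lane; products resolved on gel.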

The test system of series [11] is HepG2. Briefly: Induction of apoptosis in human HepG2 cells assessed as late apoptotic cells at 1.5 uM after 24 hrs by Annexin V-FITC/propidium iodide staining based flow cytometry (reference value: 1.6%). In kind it is functional. An outline of the steps: as §1
The subject of series [12] is HepG2. Briefly: Induction of apoptosis in human HepG2 cells assessed as live cells at 3 uM after 24 hrs by Annexin V-FITC/propidium iodide staining based flow cytometry (reference value: 96.2%). In kind it is functional. In short, it runs like this: as §1
Series [13] concerns HepG2. Briefly: Induction of apoptosis in human HepG2 cells assessed as necrotic cells at 1.5 uM after 24 hrs by Annexin V-FITC/propidium iodide staining based flow cytometry (reference value: 1.18%). In kind it is functional. An outline of the steps:
as §1

Series [14] has as its system HepG2. Briefly: Induction of apoptosis in human HepG2 cells assessed as late apoptotic cells at 3 uM after 24 hrs by Annexin V-FITC/propidium iodide staining based flow cytometry (reference value: 1.6%). In kind it is functional. An outline of the steps: as §1
In series [15] the test system is HepG2. Briefly: Upregulation of cleaved caspase-3 protein expression in human HepG2 cells at 0.75 to 3 uM after 24 hrs by Western blot analysis. The class given is functional, cell-based. In short, it runs like this:
as §2

In series [16] the test system is HepG2. Briefly: Induction of apoptosis in human HepG2 cells after 24 hrs by Annexin V-FITC/propidium iodide staining based flow cytometry. In kind it is functional, cell-based. An outline of the steps: as §1
Series [17] concerns HepG2. The series can be described thus: Induction of apoptosis in human HepG2 cells assessed as early apoptotic cells at 0.75 uM after 24 hrs by Annexin V-FITC/propidium iodide staining based flow cytometry (reference value: 1%). The class given is functional. An outline of the steps: as §1
The subject of series [18] is HepG2. Briefly: Induction of apoptosis in human HepG2 cells assessed as early apoptotic cells at 3 uM after 24 hrs by Annexin V-FITC/propidium iodide staining based flow cytometry (reference value: 1%). The class given is functional. In short, it runs like this: as §1
Series [19] concerns HepG2. Briefly: Induction of apoptosis in human HepG2 cells assessed as late apoptotic cells at 0.75 uM after 24 hrs by Annexin V-FITC/propidium iodide staining based flow cytometry (reference value: 1.6%). In kind it is functional. In short, it runs like this: as §1
The subject of series [20] is HepG2. Briefly: Induction of apoptosis in human HepG2 cells assessed as necrotic cells at 0.75 uM after 24 hrs by Annexin V-FITC/propidium iodide staining based flow cytometry (reference value: 1.18%). The class given is functional. An outline of the steps:
as §1

The term IC50 denotes the concentration needed to halve the response being measured.

The source made the active and inactive calls. The calls are words filed in the database; no cut-off is given here.

With `O=C1CCC[C@@H]2[C@H]3CCCN4CCC[C@H](CN12)[C@@H]34`, the TGI result with HepG2 [1] was “inactive”.
Take `CC[C@@]1(O)C(=O)OCc2c1cc1n(c2=O)Cc2cc3ccccc3nc2-1` [CAMPTOTHECIN]: the IC50 is 0.66 µM in the series with HeLa; 0.34 µM in the series on CNE; 0.98 µM with CNE-2; 6.08 µM in the series with HepG2 [2]; 0.42 µM in the series with MCF7; 1.36 µM in the series on HepG2 [3]. Also, the midpoint of inhibition with SMMC-7721, the IC50, lay at 1.08 µM.
`Cc1cccc(Cn2cccc2/C=C2\CC[C@@H]3[C@H]4CCCN5CCC[C@H](CN3C2=O)[C@@H]45)c1` came in with a 50% inhibitory concentration (IC50) in the series with HepG2 [2] of 18.1 µM.
Still for that read-out and setting: the same measure for `O=C1/C(=C/c2cn(Cc3ccc(Br)cc3)c3ccccc23)CC[C@@H]2[C@H]3CCCN4CCC[C@H](CN12)[C@@H]34`: 5.94 µM.
`COc1ccc2c(c1)c(/C=C1\CC[C@@H]3[C@H]4CCCN5CCC[C@H](CN3C1=O)[C@@H]45)cn2Cc1ccc(OCc2ccccc2)cc1`: the Activity was 1.52% in the series on HepG2 [4]; “Dose-dependent effect” with HepG2 [5]; 78% in the series on HepG2 [6]; 87.6% in the series with HepG2 [7]; 9.49% in the series with HepG2 [8]; “Non-Toxic” with Mus musculus. The Activity entry in the series on HepG2 [9] is “Dose-dependent effect”; in the series with HepG2 [11] it was 11.5%; in the series with HepG2 [12], 57%; in the series with HepG2 [13] it was 0.94%; with HepG2 [14], 7.69%; with HepG2 [16], “Dose-dependent effect”. For the same molecule, the Activity in the series with HepG2 [17] came out at 6.71%; with HepG2 [18], 33.8%; in the series with HepG2 [19], 3.09%; in the series on HepG2 [20] it was 2.58%. Further, the IC50 with HeLa is 1.44 µM; with CNE it was 1.89 µM; in the series on CNE-2, 1.24 µM; with HepG2 [2], 1.96 µM; with MCF7, 0.94 µM; in the series on HepG2 [3], 0.93 µM. This molecule also yielded an IC50 in the series with SMMC-7721 of 1.32 µM. Besides, the inhibition result in series [10] was “Dose-dependent effect”. In the series on HepG2 [1], the TGI result was “Active”. For the same molecule, the outcome with HepG2 [15] was Active.
`Cn1cccc1/C=C1\CC[C@@H]2[C@H]3CCCN4CCC[C@H](CN2C1=O)[C@@H]34` gave an IC50 with HepG2 [2] greater than 100 µM.
Still for that read-out and setting: then `COc1cccc(Cn2cccc2/C=C2\CC[C@@H]3[C@H]4CCCN5CCC[C@H](CN3C2=O)[C@@H]45)c1`, with 17.2 µM.
As for `Cc1ccc(COc2ccc(Cn3cc(/C=C4\CC[C@@H]5[C@H]6CCCN7CCC[C@H](CN5C4=O)[C@@H]67)c4ccccc43)cc2)cc1`, inhibition with HepG2 [2] was half-maximal at 5.32 µM (IC50).
